# In ChEMBL document CHEMBL1126724, “Multiple binding modes for the receptor-bound conformations of cyclic AII agonists” (J Med Chem, 1993):
# *1 amine or outer side, *2 acyl side, *3 side chain or, on linkers, in order; H or OH if unused. Where a SMILES comes first, the peptide text is derived from it. Bridges are numbered along the chain shown (N, C = ends). [ ]: non-standard residue; d: D form. Pro(4S-SH) = O=C([C@@H]1C[C@H](S[*:3])CN1[*:1])[*:2]; Sar = CNCC(=O)O
# What was measured:
# [1] = target: T1, Type-1 angiotensin II receptor (Oryctolagus cuniculus, UniProt P34976); assay: Agonist efficacy assessed from contractile responses on rabbit aorta Angiotensin II receptor, type 1; Not Active; format: functional, tissue-based
# T1 sequence (P34976 whole entry): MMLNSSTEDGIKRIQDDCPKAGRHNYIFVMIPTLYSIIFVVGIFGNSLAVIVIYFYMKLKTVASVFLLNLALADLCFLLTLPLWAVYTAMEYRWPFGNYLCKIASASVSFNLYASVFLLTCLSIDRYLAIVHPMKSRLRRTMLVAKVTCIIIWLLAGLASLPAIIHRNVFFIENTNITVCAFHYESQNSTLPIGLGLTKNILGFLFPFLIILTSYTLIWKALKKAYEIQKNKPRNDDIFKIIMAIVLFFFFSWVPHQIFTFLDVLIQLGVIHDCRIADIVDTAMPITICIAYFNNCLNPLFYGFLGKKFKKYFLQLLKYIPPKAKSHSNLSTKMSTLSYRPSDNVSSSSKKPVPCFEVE
# Method in brief: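 Rabbit thoracic aortic rings held in 20-mL baths of Krebs-bicarbonate at 37 °C, gassed with 5% CO2 in oxygen. Resting tension 4.0 g, 90-min equilibration. Peptides added cumulatively until maximal response. EC50 read graphically from the curves as the concentration giving 50% of maximal contraction.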
# [2] = target: T2, Angiotensin II receptor (AT-1) type-1 (Rattus norvegicus, UniProt P29089+P25095); assay: In vitro binding affinity to the angiotensin II receptor, type 1 in rat liver
# T2 sequence (P29089 whole entry): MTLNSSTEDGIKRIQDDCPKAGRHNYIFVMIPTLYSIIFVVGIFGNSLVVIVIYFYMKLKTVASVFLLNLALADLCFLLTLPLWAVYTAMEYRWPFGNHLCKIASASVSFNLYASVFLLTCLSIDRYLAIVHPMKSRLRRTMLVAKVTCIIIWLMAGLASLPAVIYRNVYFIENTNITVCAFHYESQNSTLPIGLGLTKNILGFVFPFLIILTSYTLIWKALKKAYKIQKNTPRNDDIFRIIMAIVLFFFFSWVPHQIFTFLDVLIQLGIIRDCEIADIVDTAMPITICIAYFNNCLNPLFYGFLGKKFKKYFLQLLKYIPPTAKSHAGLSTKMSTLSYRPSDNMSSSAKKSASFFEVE
# T2 sequence (P25095 whole entry): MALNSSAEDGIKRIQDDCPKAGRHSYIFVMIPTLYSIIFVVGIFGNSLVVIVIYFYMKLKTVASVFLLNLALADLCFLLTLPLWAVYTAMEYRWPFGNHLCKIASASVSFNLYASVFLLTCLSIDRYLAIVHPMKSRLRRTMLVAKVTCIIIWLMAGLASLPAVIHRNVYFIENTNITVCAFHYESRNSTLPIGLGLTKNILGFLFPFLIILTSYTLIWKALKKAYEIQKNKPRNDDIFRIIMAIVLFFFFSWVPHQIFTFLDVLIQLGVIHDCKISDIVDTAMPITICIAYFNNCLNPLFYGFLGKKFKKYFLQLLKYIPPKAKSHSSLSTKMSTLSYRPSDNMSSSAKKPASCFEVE
# Method in brief: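 Buffer: 50 mM NaH2PO4 pH 7.1 with 100 μM bacitracin, 0.2% BSA, 100 mM NaCl, 10 mM MgCl2, 1 mM EGTA. Incubated 1 h at 25 °C, then filtered, and filters counted. IC50 from weighted nonlinear regression to the mass action equation.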
compound,measurement,setting,value
CNCC(=O)N[C@@H](CCCN=C(N)N)C(=O)N1C[C@@H]2C[C@H]1C(=O)N[C@@H](Cc1ccc(O)cc1)C(=O)N[C@H](C(=O)N[C@@H](Cc1c[nH]cn1)C(=O)N1CCC[C@H]1C(=O)N[C@@H](Cc1ccccc1)C(=O)O)CSS2 (H-[Sar]R[Pro(4S-SH)]YCHPF-OH; disulfide 3-5),EC50,[1],Not Active
same,IC50,[2],4.7 µM
